A selection: hits, their analogues and other compounds. The true share with any hit is near 2.7%.
SIRT5 block – inhibitors of human sirtuin-5 desuccinylase; Purified SirT5, succinyl-peptide AMC, trypsin-coupled fluorescence; inhibition, % at 15 µM; Q9NXA8; 330,000 tested, 1.1% active; in the data active means inhibition above about 15%; inconclusive means no clear call, values can overlap the other calls
DENV2 CPE – DENV2-induced cell death inhibition; DENV2-infected cells, cytopathic effect rescue, plate reader; 350,000 tested, 1.7% active; AID 651640; CPE inhibition, % at 9.99 µM; in the data active means CPE inhibition above about 20%, passing the limit was not always enough; inconclusive means no clear call, values can overlap the other calls; tested in BHK-21 cells
S100A4 MyoIIA – blocks human S100A4 binding to myosin IIA peptide. 360,000 tested, 0.14% active. inhibition, % at 10.7 µM. AID 652163. S100A4/TAMRA-MyoIIA peptide fluorescence polarization. P26447;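 active means mean inhibition of at least 70% across replicates, with every replicate also reaching that level; inconclusive means mean inhibition reaches 70% but some replicates fall short; inactive means mean inhibition below 70%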
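assay system = human S100A4 monomer with TAMRA-labelled myosin IIA peptide | also added = labelled myosin peptide probe, 5 nM | incubation = 5 min between mix addition and reading | control set = DMSO and TFP controls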
AF4-AF9 inh – blocks AF4 peptide binding to human AF9. P42568. AlphaScreen, biotin-AF4 peptide binding to FLAG-AF9. inhibition, % at 10 µM. 350,000 tested, 0.47% active. AID 651704;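 active means every replicate reaching a set inhibition limit, whatever the replicate mean, cut at about 25% in these data; inconclusive means mean inhibition reaches that limit but some replicates miss it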
CaV13 FRET inh – Disruptors of the CACNA1D IQ motif to Ca2+-dependent inactivation inhibitor domain association, primary screening, Förster resonance energy transfer in intact living …; 340,000 tested, 0.098% active; HEK cells, CFP/YFP FRET ICDI-IQ, plate reader, 10 min; percent FRET-ratio fall versus neutral wells; AID 743397; inhibition, % at 12.3 µM;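 active means mean replicate inhibition of at least 30% and at least 1% of replicates passing that level; inconclusive means only one of the two criteria is met; inactive means neither criterion is met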
Large screens that a line does not name were inactive; ! = not active in a repeat.

CCS(=O)(=O)N1CCCCN2[C@H](CO)[C@H](c3ccc(C#Cc4ccccn4)cc3)[C@@H]2C1	none (no result: CaV13 FRET inh)
C[C@@H]1CN([C@H](C)CO)C(=O)c2cc(NS(=O)(=O)c3ccc(Cl)cc3)ccc2O[C@@H](C)CCCCO[C@@H]1CN(C)C(=O)CCCN(C)C	DENV2 CPE 22 (no result: CaV13 FRET inh)
N#C[C@H]1[C@H](c2ccc(-c3cccc(F)c3)cc2)[C@@H](CO)N1S(=O)(=O)c1cccc(F)c1	none (no result: CaV13 FRET inh)
Cc1ccc(S(=O)(=O)Nc2ccc3c(c2)C(=O)N([C@H](C)CO)C[C@H](C)[C@@H](CN(C)Cc2ccncc2)OCCCC[C@H](C)O3)cc1	none (no result: CaV13 FRET inh)
Cc1ccc(S(=O)(=O)Nc2ccc3c(c2)C(=O)N([C@@H](C)CO)C[C@H](C)[C@@H](CN(C)C(=O)NC(C)C)OCCCC[C@@H](C)O3)cc1	DENV2 CPE 22 (no result: CaV13 FRET inh)
Cc1ccc(S(=O)(=O)N(C)C[C@H]2Oc3ccc(NC(=O)CCCN(C)C)cc3CC(=O)N([C@@H](C)CO)C[C@H]2C)cc1	DENV2 CPE 43 (no result: CaV13 FRET inh)
C[C@@H]1CCCCO[C@@H](CN(C)S(=O)(=O)c2ccc(F)cc2)[C@H](C)CN([C@H](C)CO)C(=O)c2cc(NS(=O)(=O)c3ccc(Cl)cc3)ccc2O1	SIRT5 block 17 (no result: CaV13 FRET inh)
COc1ccccc1C(=O)N1C[C@@H]2[C@H](c3ccccc31)[C@H](CO)N2Cc1ccc(F)cc1	none (no result: SIRT5 block, S100A4 MyoIIA, AF4-AF9 inh, CaV13 FRET inh)
CN1CCC2CC1c1cc(-c3ccc(C(F)(F)F)cc3)ccc12 (configuration not stated)	DENV2 CPE 21
O=C(Nc1nccs1)[C@H]1[C@H](CO)[C@H]2Cn3c(cccc3=O)[C@H]2N1C(=O)C1CCCC1	none (no result: AF4-AF9 inh, CaV13 FRET inh)
COC(=O)[C@@]1(Cc2ccccc2CN=[N+]=[N-])COC(c2ccc(OCCCO)cc2)=N1	DENV2 CPE 27 (no result: CaV13 FRET inh)
CCCCCCN1C[C@@H](O)[C@H](n2cc(COC(=O)c3ccccc3)nn2)C[C@@H]1c1ccccc1	none
CC(C)Sc1nc2c(cnn2-c2ccc(F)cc2)c(=O)[nH]1	none
N#C[C@H]1[C@@H](c2ccccc2-c2cccc(F)c2)[C@H](CO)N1C(=O)C1CCCC1	none (no result: CaV13 FRET inh)
C=CCc1ccc(OCCCNCc2ccccc2)c(OC)c1	DENV2 CPE 43
NC(N)=N/N=C/c1ccccc1Cl	SIRT5 block 18
CSCCC(NC(=O)c1ccco1)C(=O)NCC1CCCO1 (configuration not stated)	DENV2 CPE 67
CC(=O)N1N=C(N)SC12CCCC2	SIRT5 block 20
CC(C)NC(=O)Nc1ccc2c(c1)C(=O)N([C@H](C)CO)C[C@H](C)[C@@H](CN(C)C(=O)c1ccccc1)OCCCC[C@H](C)O2	DENV2 CPE 48 (no result: CaV13 FRET inh)
C[C@H](CO)N1C[C@H](C)[C@@H](CN(C)CC2CCCC2)Oc2cc(C#CC(C)(C)O)ccc2S1(=O)=O	none (no result: CaV13 FRET inh)
Cc1noc(C)c1S(=O)(=O)Nc1ccc2c(c1)CC(=O)N([C@H](C)CO)C[C@H](C)[C@@H](CN(C)Cc1ccc(C(=O)Nc3ccccc3N)cc1)O2	DENV2 CPE 39.9 (no result: CaV13 FRET inh)
CCOC(=O)N1CCN(S(=O)(=O)c2c(C)nc3scc(C)n3c2=O)CC1	SIRT5 block 31
COc1ccc(-c2ccc3c(c2)[C@H]2[C@H](CCN2S(=O)(=O)c2ccccc2F)[C@@H](CO)N3)cc1	none (no result: SIRT5 block, S100A4 MyoIIA, AF4-AF9 inh, CaV13 FRET inh)
CC(C)C(=O)N1CCC1(C)C(=O)Nc1ccccc1OC(F)F (configuration not stated)	DENV2 CPE inconclusive
O=C(c1ccccc1)N1CC(=O)N2[C@H](C1)[C@H](c1ccc(C#Cc3ccccc3)cc1)[C@@H]2CO	none (no result: CaV13 FRET inh)
C=CCn1c(C)nnc1SCC(=O)NC1CC1	DENV2 CPE 93.5
CC(Oc1ccccc1)C(=O)Nc1nc(-c2ccncc2)cs1 (configuration not stated)	none
C[C@H](CO)N1C[C@H](C)[C@@H](CN(C)C(=O)CCC(F)(F)F)OCc2ccccc2-c2c(n(C)c3ccccc23)C1=O	none (no result: CaV13 FRET inh)
CC(C)NC(=O)N(C)C[C@@H]1OCCCC[C@H](C)Oc2ccc(NC(=O)CCC(F)(F)F)cc2C(=O)N([C@@H](C)CO)C[C@@H]1C	none (no result: CaV13 FRET inh)
CC(C)(C)[C@H]1C=C(C(=O)N2CCOCC2)O[C@@H](OCc2ccc(CO)cc2)C1	DENV2 CPE 36!
COCC#Cc1cnc2c(c1)C(=O)N([C@@H](C)CO)C[C@@H](C)[C@@H](CN(C)C(=O)Cc1ccccc1)O2	none (no result: CaV13 FRET inh)
CN(C)C(=O)[C@@]1(Cc2ccccc2CN=[N+]=[N-])COC(c2ccc(OCCCO)cc2)=N1	none (no result: CaV13 FRET inh)

Source: PubChem (Broad Institute)
